Assay outcomes (PubChem)
Diaphorase inh: diaphorase inhibitors and chemical oxidizers, primary screen, counter-screen for diaphorase-coupled primary assays, biochemical, uHTS, resorufin fluorescence; diaphorase resazurin-to-resorufin fluorescence, NADH, 16 min; bacterial (C. kluyveri) enzyme, not human; inhibition, % at 20 µM; 190,000 compounds, 0.69% hits;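 active = primary screen inhibition at 20 µM above a set limit, cut at about 50% in these data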;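 note: plate controls were DMSO with full reaction for no effect and wells lacking NADH for full effect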
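Assay system: diaphorase enzyme from Clostridium kluyveri; Input: enzyme working solution with 0.14 U/mL diaphorase; Timing: 16 min at room temperature; Technique: resorufin fluorescence, excitation 544 nm, emission 590 nm; Benchmarks: positive control minus NADH, DMSO neutral control.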
PMI activator: activators of human PMI, primary screen, biochemical, fluorescence intensity, near-Km mannose 6-phosphate; activation factor at 20 µM; Mannose-6-phosphate isomerase (Homo sapiens), P34949; purified human PMI, coupled resazurin fluorescence, 20 min; stronger effect = higher value; 1 = vehicle control, 0 substrate-free wells; 190,000 compounds, 0.005% hits;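 active = activation factor of 2 or more at 20 µM, relative to plate controls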
Target sequence (P34949 whole entry, looked up): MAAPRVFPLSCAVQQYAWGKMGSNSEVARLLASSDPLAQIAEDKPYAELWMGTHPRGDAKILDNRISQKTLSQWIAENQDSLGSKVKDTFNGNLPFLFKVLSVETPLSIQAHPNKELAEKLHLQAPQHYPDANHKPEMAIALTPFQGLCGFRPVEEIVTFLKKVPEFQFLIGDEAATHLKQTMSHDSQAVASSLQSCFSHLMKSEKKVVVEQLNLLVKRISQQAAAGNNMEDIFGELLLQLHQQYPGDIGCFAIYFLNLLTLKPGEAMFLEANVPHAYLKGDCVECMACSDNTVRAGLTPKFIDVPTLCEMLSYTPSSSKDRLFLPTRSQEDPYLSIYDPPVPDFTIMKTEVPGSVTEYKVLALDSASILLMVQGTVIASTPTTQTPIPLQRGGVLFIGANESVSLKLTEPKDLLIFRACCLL
PMI act hi M6P: human PMI activators, high substrate, primary screen, biochemical, fluorescence intensity, near-saturating mannose 6-phosphate. Mannose-6-phosphate isomerase (Homo sapiens), P34949. coupled PMI enzyme assay, resazurin fluorescence, 20 min; stronger effect = higher value; 1 = untreated enzyme, 0 = substrate-free blank. activation factor at 20 µM. 190,000 compounds, 0.34% hits. AID 1216, 2008;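 active = activation factor of 2 or more at 20 µM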
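Test system: human phosphomannose isomerase with PGI, G6PDH, diaphorase coupling enzymes; amount: 15 ng/mL PMI; incubation: enzyme reaction with compound 20 min at room temperature; technique: resorufin fluorescence (Ex 544/Em 590 nm) from resazurin via diaphorase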
Diaphorase act: compounds boosting diaphorase resazurin reduction – biochemical, uHTS, resorufin fluorescence, counter-screen for diaphorase-coupled primary assays, primary screen; Diaphorase/resazurin coupled assay, 16 min; stronger effect = higher value; 1 = vehicle wells, 0 = NADH-free wells; activation factor at 20 µM; 190,000 compounds, 0.005% hits;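 active = diaphorase activity raised at least twofold by the compound at 20 µM; inactive = activation factor below 2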
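Material: purified diaphorase enzyme from Clostridium kluyveri; Also added: 0.114 mM NADH and 0.1 mM resazurin, final amounts; Doses: single compound dose of 20 µM, 1% DMSO final; Times: 16 min enzyme reaction, ambient temperature; Detection: resorufin fluorescence, excitation 544 nm, emission 590 nm; Measure: increased resorufin signal from activators or reducing compounds.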
G6PDH counter: L. mesenteroides G6PDH inhibitors, counter-screen for G6PDH-coupled screening assays, biochemical, Leuconostoc mesenteroides enzyme | Purified L. mesenteroides G6PDH, diaphorase/resazurin coupled fluorescence, 45 min | inhibition, % at 5 µM | 200,000 compounds, 0.12% hits | AID 1020, 2008; in the data active = inhibition above about 50%
The depositor's hits bear a star. Compounds with a hit are over-represented: about 1.1% of the library has one in this group of screens.

`O=C1C=C(N(CCO)Cc2ccccc2)c2ccccc2C1=O` gave Diaphorase inh 21, PMI activator 0.6, PMI act hi M6P 0.4, Diaphorase act 0.8 and G6PDH counter 54*.
COc1cc(O)c(NC(C)=O)c2nonc12 was read as Diaphorase inh 63*, PMI activator 0.4, PMI act hi M6P 0.4, Diaphorase act 0.4 and G6PDH counter 22.
`CCOC(=O)N1CCC(=NNS(=O)(=O)c2cccc([N+](=O)[O-])c2)CC1` gave Diaphorase inh -2, PMI activator 1.7, PMI act hi M6P 2.1*, Diaphorase act 1 and G6PDH counter 6.
For COc1ccc(N2C(=O)C3[C@@H](C2=O)C2(Cl)C(Cl)=C(Cl)C3(Cl)C2(OC)OC)cc1 (stereo not given in full) the results were Diaphorase inh 23, PMI activator 0.8, PMI act hi M6P 0.9, Diaphorase act 0.8 and G6PDH counter 7.
CN(C)C=Nc1c(Br)cc(Br)c2nonc12 was read as Diaphorase inh 62*, PMI activator 0.3, PMI act hi M6P 0.3, Diaphorase act 0.4 and G6PDH counter 44.
`O=C(N/C(=C\c1ccc(Br)cc1)C(=O)N1CCCC1)c1ccccc1F` gave Diaphorase inh 7, PMI activator 1.1, PMI act hi M6P 1, Diaphorase act 0.9 and G6PDH counter 3.
CC(=O)c1sc2nc(-c3cccs3)cc(C(F)(F)F)c2c1N was read as Diaphorase inh 11, PMI activator 1.3, PMI act hi M6P 1.8, Diaphorase act 0.9 and G6PDH counter 2.
For Cc1ccccc1NC(=O)CN(C)S(=O)(=O)c1cccc2cccnc12 the results were Diaphorase inh 15, PMI activator 1, PMI act hi M6P 0.9, Diaphorase act 0.9 and G6PDH counter 0.
For Cc1ccn2c(Nc3ccccc3C)c(-c3ccncc3)nc2c1 the results were Diaphorase inh 20, PMI activator 0.8, PMI act hi M6P 0.9, Diaphorase act 0.8 and G6PDH counter -14.
NNC(=S)Nc1ccc(Cl)cc1 was read as Diaphorase inh -2, PMI activator 0.9, PMI act hi M6P 1, Diaphorase act 1 and G6PDH counter -4.
For O=C(NCc1ccco1)C(c1cccnc1)N(C(=O)Cn1nnc2ccccc21)c1ccc(F)cc1 (stereo not given) the results were Diaphorase inh 8, PMI activator 1.1, PMI act hi M6P 1.1, Diaphorase act 0.9 and G6PDH counter -3.
CCOC(=O)c1ccc(NC(=O)c2ccc(C)c(S(=O)(=O)N3CCOCC3)c2)cc1 was read as Diaphorase inh 30, PMI activator 0.9, PMI act hi M6P 1, Diaphorase act 0.7 and G6PDH counter -1.
`Cc1sc(NC(=O)c2sc3nc4c(C)cccc4cc3c2N)c(C#N)c1C` gave Diaphorase inh 59*, PMI activator 1.2, PMI act hi M6P 1.2, Diaphorase act 0.4 and G6PDH counter 12.
`O=C(NCCO)c1ccc2nc(-c3ccco3)c(-c3ccco3)nc2c1` gave Diaphorase inh 52*, PMI activator 1.4, PMI act hi M6P 1.7, Diaphorase act 0.5 and G6PDH counter 29.
For CCOC(=O)C(C)On1c(-c2ccccc2)nc2ccc([N+](=O)[O-])cc21 (stereo not given) the results were Diaphorase inh 20, PMI activator 1.6, PMI act hi M6P 2*, Diaphorase act 0.8 and G6PDH counter 15.
For S=c1cnc2ccccc2[nH]1 the results were Diaphorase inh 9, PMI activator 1.5, PMI act hi M6P 2.1*, Diaphorase act 0.9 and G6PDH counter 10.
`CC1=C/C(=N\OS(=O)(=O)c2ccccc2)C(C)=CC1=O` gave Diaphorase inh 100*, PMI activator -0.1, PMI act hi M6P 0.1, Diaphorase act 0 and G6PDH counter 4.
`CC(C)NC(=O)NC(=O)COC(=O)c1cc[n+]([O-])cc1` gave Diaphorase inh 5, PMI activator 1, PMI act hi M6P 1, Diaphorase act 0.9 and G6PDH counter 8.
`COc1cc(CN2CCN(C(=O)CC(C)C)CC2)cc(OC)c1O` gave Diaphorase inh 39, PMI activator 1.1, PMI act hi M6P 0.4, Diaphorase act 0.6 and G6PDH counter 53*.
`O=C1CN(c2nc(-c3cccs3)nc3sc4c(c23)CCCC4)CCN1` gave Diaphorase inh 34, PMI activator 1.5, PMI act hi M6P 2.2*, Diaphorase act 0.7 and G6PDH counter 0.
Screening COc1cc(/C=C2\SC(=O)NC2=O)ccc1Oc1ccc([N+](=O)[O-])cc1[N+](=O)[O-] returned Diaphorase inh 59*, PMI activator 0.9, PMI act hi M6P 0.9, Diaphorase act 0.4 and G6PDH counter -8.
For N/C(=N\c1nc2c(c(=O)[nH]1)CCC2)Nc1ccccc1 the results were Diaphorase inh 8, PMI activator 1, PMI act hi M6P 0.9, Diaphorase act 0.9 and G6PDH counter 7.
O=C(O)c1c2c(nc3ccc(S(=O)(=O)N4CCC(C(=O)NC5CCCCCC5)CC4)cc13)CCCC2 was read as Diaphorase inh 16, PMI activator 1.2, PMI act hi M6P 0.9, Diaphorase act 0.8 and G6PDH counter 3.
`Cc1cccc(C)c1NC(=O)COC(=O)c1c2c(nc3ccccc13)/C(=C\c1ccc3c(c1)OCO3)CCC2` gave Diaphorase inh 70*, PMI activator 0.9, PMI act hi M6P 0.8, Diaphorase act 0.3 and G6PDH counter 4.
O=C1CC(NNc2ccccc2)C(=O)N1c1ccc(N2CCCCC2)cc1 (stereo not given) was read as Diaphorase inh -12, PMI activator 1.8, PMI act hi M6P 2.7*, Diaphorase act 1.1 and G6PDH counter 4.
Screening Cc1ccc(NCc2ccc(O)c3ncccc23)cc1 returned Diaphorase inh 70*, PMI activator 0.5, PMI act hi M6P 0.2, Diaphorase act 0.3 and G6PDH counter 43.
Screening Cc1nn(-c2ccccn2)c2c1C(=O)C(Br)CC2 (stereo not given) returned Diaphorase inh 82*, PMI activator 0.3, PMI act hi M6P 0.3, Diaphorase act 0.2 and G6PDH counter 33.
